≈ marks a conversion by molar mass, not a printed value. Where two headings read alike, the source gives them in different places.
Key:
[1] = cited from earlier work
[2] = SPIP in GF rats mono-colonized with BTWT/BFWT or BTΔSPT/BFΔSPT; type: in vivo, Wistar rats; conditions: for Peff plateau: SPIP 30 mg/L NAC
Outline: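 Germ-free Wistar rats (6-week-old) fed a fat-free diet (0% kcal fat, 76% carbohydrate, 24% protein) containing only PAA for 12 weeks. Wild-type or SPT-deleted Bacteroides strains, grown anaerobically at 37 °C in BHI with […] cysteine and resuspended in oxygen-free PBS, then given with the diet (10⁸ CFU/μL of PBS per rat, three times weekly) for 8 weeks. In situ single-pass perfusion and Peff determination followed.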

[3] = Single-pass intestinal perfusion; type: in vivo, Wistar rats
Outline: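 Male Wistar germ-free and age-matched SPF rats (6-week-old, 250–300 g), n = 6 per group. Fasted 12 h with free water, anaesthetised with intramuscular ketamine-xylazine (80 mg/kg and 20 mg/kg), kept on a heated surface at 37 ± 1 °C. Intestine perfused single-pass in situ for 2 h, sampled at 15-min intervals, and Peff determined. Perfused and unperfused segments were collected for microbiological detection.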

[4] = cited from earlier work; remark: listed apart in the source

SMILES: CC(=O)N[C@@H](CS)C(=O)O [NAC, N-Acetylcysteine]
- aqueous solubility [1]: 163.9 mg/mL (≈ 1000 mM)
- aqueous solubility ([1]; pH 7.4): 163.9 mg/mL (≈ 1000 mM)
- Peff plateau ([2]; GF^BFΔSPT rats): 1.417 × 10^–4 cm/s
- Peff increase than GF^BTWT and GF^BFWT littermates ([2]; GF^BTΔSPT and GF^BFΔSPT rats vs wild-type colonized): approximately with the two-fold increase
- Peff plateau ([2]; GF^BTΔSPT rats): 1.216 × 10^–4 cm/s
- Peff plateau ([3]; GF rats, SPIP): 1.446 × 10^–4 cm/s
- Peff increase in GF rats than SPF controls ([3]; GF vs SPF rats): two-fold increase
- within-study coefficients of variability (CVs) ([4]; different populations): 35-45%
- tmax ([4]; oral dose of NAC 400 mg, reduced form): 30 min
- Bio-availability, reduced form ([4]; oral dose of NAC 400 mg): 4.0%
- Bio-availability, total drug ([4]; oral dose of NAC 400 mg): 9.1%
- Cmax of the reduced form ([4]; oral dose of NAC 400 mg): 3470 ng/mL
